Results from different studies.
Organism: Human immunodeficiency virus 1
Effect on: viral replication

Structure (SMILES) | assay | system | setting | endpoint | value
O=[N+]([O-])c1cccc(-c2nc3c4cc(I)ccc4c4ccccc4c3[nH]2)c1 | inhibitor | human PBMC | 7 days | IC50 | 14.2 µM
COc1ccccc1CN[C@H]1C2CCN(CC2)[C@H]1C(c1ccccc1)c1ccccc1 | ELISA | human PBMC, BAL | 7 days | IC50 | 15.2 µM
O=C(O)c1cc(F)cc(Cn2ccc3ccc(-c4ccc5ccn(Cc6cccc(OC(F)(F)F)c6)c5c4)cc32)c1 | inhibitor | BAL | – | IC50 | 1.4 µM
O=C(O)c1cc(O)c(O)c(O)c1 | inhibitor | CEM-GFP | 8 days | IC50 | 0.19 µg/mL
CC(C)(C)NC(=O)[C@@H]1C[C@@H]2CCCC[C@@H]2CN1C[C@@H](O)[C@H](Cc1ccccc1)NC(=O)[C@H](CC(N)=O)NC(=O)c1ccc2ccccc2n1 | – | MT2 | – | IC50 | 0.019 µM
COc1cc(F)ccc1-c1ncnc(Nc2cccc(C[S@](C)(=N)=O)c2)n1 | inhibitor | human PBMC | 6 days | EC50 | 3.4 µM
Cc1cn([C@H]2C[C@H](N=[N+]=[N-])[C@@H](CO)O2)c(=O)[nH]c1=O | inhibitor, luciferase | TZM-bl | 48 h | IC50 | 0.043 µg/mL
c1cc(CN2CCCNCCNCCCNCC2)ccc1CN1CCCNCCNCCCNCC1 | inhibitor | MAGI, BAL | – | IC90 | > 10 µM
O=c1cc(-c2ccccc2)oc2cc(O)cc(O)c12 | inhibitor | human PBMC | 6 days | EC50 | 9.2 µM
CC(C)(C)NC(=O)[C@@H]1C[C@@H]2CCCC[C@@H]2CN1C[C@@H](O)[C@H](Cc1ccccc1)NC(=O)[C@H](CC(N)=O)NC(=O)c1ccc2ccccc2n1 | inhibitor | T-lymphoid | – | IC50 | 0.021 µM
COC(=O)c1cccc(Cn2ccc3ccc(-c4ccc5ccn(Cc6cccc(C(=O)O)c6)c5c4)cc32)c1 | inhibitor | MAGI, BAL | – | IC90 | 38.4 µM
O=C1C[C@@H](c2ccc(O)cc2)Oc2cc(O)cc(O)c21 | inhibitor | human PBMC | 6 days | EC50 | > 30 µM
O=c1[nH]cc(C(c2cccc(C(c3c[nH]c(=O)[nH]c3=O)c3c[nH]c(=O)[nH]c3=O)c2)c2c[nH]c(=O)[nH]c2=O)c(=O)[nH]1 | inhibitor, ELISA | – | 1 µg/mL | inhibition | 20%
O=c1oc2c(O)c(O)cc3c(=O)oc4c(O)c(O)cc1c4c23 | inhibitor | CEM-GFP | 8 days | IC50 | 73 µg/mL
C[C@@H](O[C@H]1OCCN(Cc2n[nH]c(=O)[nH]2)[C@H]1c1ccc(F)cc1)c1cc(C(F)(F)F)cc(C(F)(F)F)c1 | inhibitor, ELISA | human PBMC, NL43 | 7 days | IC50 | 5.7 µM
c1cc(CN2CCCNCCNCCCNCC2)ccc1CN1CCCNCCNCCCNCC1 | inhibitor, luciferase | TZM-bl | – | EC50 | 0.00093 µM
